Data: ChEMBL document CHEMBL3272138, “Prostaglandins and congeners. 16. Synthesis and bronchodilator activity of dl-11-doexy-3-thiaprostaglandins” (1977)

Assays:
Cavia porcellus [1] = assay: Bronchodilator activity in iv dosed Hartley guinea pig assessed as inhibition of histamine-induced bronchoconstriction administered 2 mins post histamine challenge as 3 to 4 doses in 15 mins interval; assay type: functional
Procedure, shortened: (§1)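 Guinea pigs under urethane anesthesia, gallamine-paralyzed and artificially ventilated (60 strokes/min). Bronchospasm was evoked by iv acetylcholine (40–150), histamine (5.6–22.5) or serotonin (7.5–30 μg/kg), giving a 20–50 cm water rise in tracheal pressure, every 5 min. Three or four log-spaced iv doses (esters in 10% aqueous ethanol) were given at 15-min intervals, with ≥4 animals per spasmogen. ED50 (–50% variation of the first spasm) came from a semilog regression; if never reached, ED50 > maximal dose.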

Cavia porcellus [2] = assay: Bronchodilator activity in iv dosed Hartley guinea pig assessed as inhibition of serotonin-induced bronchoconstriction administered 2 mins post serotonin challenge as 3 to 4 doses in 15 mins interval; assay type: functional; procedure, shortened: as §1
Cavia porcellus [3] = assay: Bronchodilator activity in iv dosed Hartley guinea pig assessed as inhibition of acetylcholine-induced bronchoconstriction administered 2 mins post acetylcholine challenge as 3 to 4 doses in 15 mins interval; assay type: functional; details: for ED50: Cavia porcellus, Hartley, iv; procedure, shortened: as §1
Canis familiaris [4] = assay: Bronchodilatory activity in anesthetized dog assessed as inhibition of pilocarpine-induced bronchospasms compound administered through aerosol 15 mins post challenge measured up to 1 hr; assay type: functional; details: Canis lupus familiaris, inhaled or nasal
Procedure, shortened: (§2)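 In anesthetized dogs, a long-lasting bronchospasm was induced by pilocarpine, 400 µg/kg injection then 4 µg/kg/min perfusion, requiring an airway resistance increase of at least 200–300% over resting. After a 15-min control period, the compound was delivered by ultrasonic aerosol. Inhibition of bronchoconstriction was followed for the 1-h experiment.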

Cavia porcellus [5] = assay: Bronchodilator activity in Hartley guinea pig assessed as inhibition of histamine-induced bronchoconstriction at 3.2 mg/kg, iv administered 2 mins post histamine challenge as 3 to 4 doses in 15 mins interval; assay type: functional
Procedure, shortened: (§3)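 Urethane (1.5 g/kg ip) anesthetized, gallamine-curarized, ventilated guinea pigs. Spasms were induced by 12-s iv jugular injections every 5 min to raise tracheal pressure 20–50 cm water: acetylcholine 40–150, histamine 5.6–22.5, or serotonin 7.5–30 μg/kg. The drug was given iv over 1 min, 2 min after three stable control spasms. Salts were given as such and esters in 10% aqueous ethanol. Spasm amplitude was expressed as percent variation vs control, with ≥4 animals per spasmogen.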

Cavia porcellus [6] = assay: Bronchodilator activity in Hartley guinea pig assessed as inhibition of serotonin-induced bronchoconstriction at 3.2 mg/kg, iv administered 2 mins post serotonin challenge as 3 to 4 doses in 15 mins interval; assay type: functional; procedure, shortened: as §3
Cavia porcellus [7] = assay: Bronchodilator activity in Hartley guinea pig assessed as inhibition of acetylcholine-induced bronchoconstriction at 3.2 mg/kg, iv administered 2 mins post acetylcholine challenge as 3 to 4 doses in 15 mins interval; assay type: functional; procedure, shortened: as §3
Canis familiaris [8] = assay: Bronchodilatory activity in anesthetized dog assessed as inhibition of pilocarpine-induced bronchospasms at 16 to 32 ug/kg administered through aerosol 15 mins post challenge measured up to 1 hr; assay type: functional, Canis lupus familiaris
Procedure, shortened: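 Anesthetized dogs receive a pilocarpine injection of 400 µg/kg, followed by a pilocarpine perfusion of 4 µg/kg/min, to produce a long-acting bronchospasm. Airway resistance must rise to at least 200-300% of the resting value. After a 15-min control period, compound is given by ultrasonic aerosol. Read-out is percent inhibition of the pilocarpine bronchoconstriction, followed over the 1 h experiment.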

Canis familiaris [9] = assay: Bronchodilatory activity in anesthetized dog assessed as inhibition of pilocarpine-induced bronchospasms at 0.016 to 0.032 ug/kg administered through aerosol 15 mins post challenge measured up to 1 hr; assay type: functional, Canis lupus familiaris; procedure, shortened: as §2

SMILES	ED50 (Cavia porcellus [1]) [mg/kg]	ED50 (Cavia porcellus [2]) [mg/kg]	ED50 (Cavia porcellus [3]) [mg/kg]	inhibition in vivo at 3.2 mg/kg (Cavia porcellus [6]) [%]	inhibition in vivo at 3.2 mg/kg (Cavia porcellus [7]) [%]	further results
CCCCC[C@](C)(O)/C=C/C1CCC(=O)[C@@H]1CCCCSCC(=O)O (mixture of isomers)	0.00185	0.0054	0.0193			
CCCCC[C@](C)(O)/C=C/C1CCC(=O)[C@@H]1CCCCCCC(=O)O (mixture of isomers)	0.00424	0.00699				MED50 (Cavia porcellus [3]): 0.0032 mg/kg
CCCCC(C)(C)[C@@H](O)/C=C/C1CCC(=O)[C@@H]1CCCCSCC(=O)O (mixture of isomers)	0.324	0.032				
CCCCC(C)(C)[C@H](O)/C=C/C1CCC(=O)[C@@H]1CCCCCCC(=O)O (mixture of isomers)	0.00417	0.0259	0.0429			
CCCCC[C@H](O)/C=C/C1CCC(=O)[C@@H]1CCCCSCC(=O)O (mixture of isomers)	0.00507	0.00129	0.00514			ED50 (Canis familiaris [4]): 0.0016 mg/kg
CCCCC(C)(C)[C@H](O)/C=C/C1CCC(=O)[C@@H]1CCCCCSCC(=O)O (mixture of isomers)				< 50	< 50	inhibition in vivo at 3.2 mg/kg (Cavia porcellus [5]): < 50%
CCCCC[C@](C)(O)/C=C/C1CCC(=O)[C@@H]1CCCSCC(=O)O (mixture of isomers)	2.99			< 50	< 50	
CCCCC(C)(C)[C@H](O)/C=C/C1CCC(=O)[C@@H]1CCCCSCC(=O)O (mixture of isomers)	0.0242	0.0523	0.604			
CCCCC[C@@H](O)/C=C/C1CCC(=O)[C@@H]1CCCCSCC(=O)O (mixture of isomers)	0.0113	0.0233				MED50 (Cavia porcellus [3]): 0.2 mg/kg
CCCCC[C@H](O)/C=C/C1CCC(=O)[C@@H]1CCCCCSCC(=O)O (mixture of isomers)				< 50	< 50	inhibition in vivo at 3.2 mg/kg (Cavia porcellus [5]): < 50%
CC(C)NC[C@H](O)c1ccc(O)c(O)c1 [LEVISOPRENALINE]						inhibition (INH) (Canis familiaris [8]): 80%
CCCCC[C@H](O)/C=C/C1CCC(=O)C1CCCCCCC(=O)O (mixture of isomers)	0.0034	0.000397	0.032			
CCCCCC(O)/C=C/C1C(O)CC(=O)C1CCCCCCC(=O)O (stereo unspecified)						inhibition (INH) (Canis familiaris [9]): 70%
CCCCC[C@@H](O)/C=C/C1CCC(=O)[C@@H]1CCCCCSCC(=O)O (mixture of isomers)				< 50	< 50	inhibition in vivo at 3.2 mg/kg (Cavia porcellus [5]): < 50%
CCCCC[C@H](O)/C=C/C1CCC(=O)[C@@H]1CCCSCC(=O)O (mixture of isomers)				< 50	< 50	inhibition in vivo at 3.2 mg/kg (Cavia porcellus [5]): < 50%
